The text below walks through data of article PMC7328899 (Nature cancer, 2020).

The test system of one series is OVISE cells. Briefly: Viability of OVISE cells with and without SLC26A2 knockout. The format is cell-based, human. Conditions: CRISPR/Cas9 SLC26A2 knockout. Put shortly:
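OVISE cells were grown in RPMI with 10% FBS and used with or without CRISPR/Cas9 SLC26A2 knockout; GFP sgRNA served as the non-targeting control. Indel frequency at the cut sites was checked by NGS. Cells were seeded at 2000 cells/well and dosed the next day. CellTiter-Glo viability was normalized to vehicle and reported as the mean of three independently treated wells with SD.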

Series [1] deals with LS1034 colon cancer cell lines with and without ABCB1 knockout.
Series [2] relates to ABCB1-expressing cancer cells. The experiment in a line: Viability of ABCB1-expressing cancer cells. To be noted: compared with tepoxalin. The format is cell-based, human.
The next series relates to SF295 glioma cell line. Briefly: Viability of SF295 cells with and without MTF1 knockout. The format is cell-based, human. Conditions: for change of drug sensitivity after MTF1 knockout: SF295 cells, CRISPR/Cas9 MTF1 knockout vs control. Summed up:
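SF295 glioma cells: wild-type, Cas9 with GFP sgRNA, or Cas9 with MTF1 sgRNAs. Knockout was confirmed by NGS indel assay and loss of MTF1 target gene expression by RNA-seq. Cells were seeded at 2000 cells/well and dosed the next day. CellTiter-Glo viability was normalized to vehicle and reported as the mean of 3 independently treated wells with SD.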

Series [3] has as its system LS1034 and REC1 cell lines. The experiment in a line: Drug synergy/antagonism assays, LS1034 and REC1. The format is cell-based, human. Summed up: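 LS1034 or REC1 cells received a dose-response matrix of test compound with paclitaxel, and viability was read by CellTiter-Glo. Signals were normalized to the median of DMSO wells on each plate. Bliss synergy scores were estimated across all dose combinations with default baseline correction. The value is the score with highest magnitude across combinations (max synergy).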

Series [4] has as its system LS1034 colorectal cancer cells. The experiment in a line: Cellular viability assay. The format is cell-based. To be noted: Homo sapiens, LS-1034. Summed up: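 LS1034 cells were grown in RPMI with 10% heat-inactivated FBS and 1% penicillin-streptomycin, and tested mycoplasma-negative. They were seeded at 2000 cells/well and digitally dispensed with compound the next day. Exposure was 5 days. CellTiter-Glo luminescence was read, replicate wells were averaged and normalized to vehicle, and dose curves were fitted.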

The target in the next series is ABCB1 (Homo sapiens, UniProt P08183). Briefly: ABCB1 activity assays. The format is cell-based. Conditions: MDR1-MDCK cells; calcein AM and loperamide transport assays. Put shortly:
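Calcein AM efflux assay: MDR1-MDCK (MDCKII) cells incubated with test compound and calcein AM; fluorescence read-out expressed as percent ABCB1 inhibition, mean of 3 replicates. Transport assay: loperamide added to the apical side of an MDR1-MDCK monolayer and basolateral transport quantified over 60 minutes, with test compound or verapamil positive control.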

Series [5] deals with Kuramochi ovarian cancer cell line. The experiment in a line: Viability of Kuramochi wild type and ABCB1-overexpressing cells. The format is cell-based, human. Conditions: low-expressing, tepoxalin-insensitive cell line (Kuramochi), 8 days. Put shortly: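 Kuramochi ovarian cancer cells, wild-type or ABCB1-overexpressing, were grown in RPMI with 10% FBS and seeded at 2000 cells/well. Compound was added the next day and cells were treated for 8 days. Viability was read by CellTiter-Glo luminescence, normalized to vehicle, and reported as the mean of 3 independently treated wells with SD.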

A further series has as its system PDE3A-SLFN12. Conditions: cited from earlier work.
For the next series, the system named is LS1034 cells. Briefly: Tepoxalin drug synergy/antagonism assay, LS1034. The format is cell-based, human. To be noted: LS1034, 5 days, tepoxalin doses above ~5 μM.

Sequence of ABCB1 (P08183 whole entry): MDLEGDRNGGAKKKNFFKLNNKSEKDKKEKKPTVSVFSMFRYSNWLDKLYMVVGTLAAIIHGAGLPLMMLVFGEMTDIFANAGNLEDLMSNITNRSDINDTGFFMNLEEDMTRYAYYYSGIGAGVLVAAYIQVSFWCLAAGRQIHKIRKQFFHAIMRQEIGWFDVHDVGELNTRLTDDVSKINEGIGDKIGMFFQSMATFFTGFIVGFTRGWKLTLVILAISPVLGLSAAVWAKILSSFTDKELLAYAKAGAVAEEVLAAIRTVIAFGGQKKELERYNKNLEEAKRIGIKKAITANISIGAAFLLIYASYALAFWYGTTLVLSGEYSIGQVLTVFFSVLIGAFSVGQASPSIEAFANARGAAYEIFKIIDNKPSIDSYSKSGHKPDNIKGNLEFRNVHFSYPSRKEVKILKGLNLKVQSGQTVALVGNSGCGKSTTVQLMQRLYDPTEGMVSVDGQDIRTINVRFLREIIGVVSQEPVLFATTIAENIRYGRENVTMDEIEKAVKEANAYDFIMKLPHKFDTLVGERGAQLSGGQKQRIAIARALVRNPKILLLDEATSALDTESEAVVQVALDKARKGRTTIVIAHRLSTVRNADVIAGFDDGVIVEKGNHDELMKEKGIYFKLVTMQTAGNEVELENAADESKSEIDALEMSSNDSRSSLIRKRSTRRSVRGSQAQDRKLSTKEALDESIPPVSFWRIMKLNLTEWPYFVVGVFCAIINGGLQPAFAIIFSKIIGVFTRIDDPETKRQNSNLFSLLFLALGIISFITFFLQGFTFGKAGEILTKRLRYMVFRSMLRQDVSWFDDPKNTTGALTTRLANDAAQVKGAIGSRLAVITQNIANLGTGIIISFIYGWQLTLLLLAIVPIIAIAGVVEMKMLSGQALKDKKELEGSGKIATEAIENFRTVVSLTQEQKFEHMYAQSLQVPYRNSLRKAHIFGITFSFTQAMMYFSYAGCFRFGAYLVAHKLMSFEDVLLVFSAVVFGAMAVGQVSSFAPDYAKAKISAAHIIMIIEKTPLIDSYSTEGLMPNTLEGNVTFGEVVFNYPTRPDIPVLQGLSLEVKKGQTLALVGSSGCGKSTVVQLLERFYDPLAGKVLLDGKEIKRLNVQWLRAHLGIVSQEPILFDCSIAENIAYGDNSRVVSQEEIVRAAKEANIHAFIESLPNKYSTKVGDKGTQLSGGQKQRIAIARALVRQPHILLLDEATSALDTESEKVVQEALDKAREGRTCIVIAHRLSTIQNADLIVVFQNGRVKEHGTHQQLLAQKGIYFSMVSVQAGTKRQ

Regarding `Cc1occc(=O)c1[O-].Cc1occc(=O)c1[O-].[O]=[V+2]` [BMOV, bis(maltolato)oxovanadium(IV)], in the series with OVISE cells, the “sensitivity of cells after SLC26A2 knockout” value is on record as “resistant”.
Regarding `COc1ccc(-n2nc(CCC(=O)O)cc2-c2ccc(Cl)cc2)cc1` [RWJ20142, 3-(5-(4-chlorophenyl)-1-(4-methoxyphenyl)-1H-pyrazol-3-yl)propanoic acid], the cell permeability result in [1] is given as “not cell-permeable”. The “inhibition of ABCB1-expressing cancer cells” value in series [2] is reported as “no inhibition”.
Consider `CC(C)C[C@H](NC(=O)[C@H](Cc1ccccc1)NC(=O)c1cnccn1)B(O)O` [bortezomib], for which, in the series with SF295 glioma cell line, the “change of drug sensitivity after MTF1 knockout” value was “did not alter sensitivity”.
With `CCN(CC)C(=S)SSC(=S)N(CC)CC` [disulfiram], in the series on SF295 glioma cell line (SF295 MTF1 knockout cells, co-treatment with 1 μM TTM), the “effect of copper chelator tetrathiomolybdate (TTM) on the increased sensitivity” value is “completely reversed”. Also, the “change of drug sensitivity after MTF1 knockout” value in the series on SF295 glioma cell line is listed as “increased sensitivity”.
Take `COc1cc2c(cc1OC)CN(CCc1ccc(NC(=O)c3cccc4c(=O)c5cccc(OC)c5[nH]c34)cc1)CC2` [elacridar]: the “maximum synergy score in combination with paclitaxel” value in [3] is “strongly synergistic”.
Turning to `COc1cc2c(cc1OC)CN(CCc1ccc(NC(=O)c3cc(OC)c(OC)cc3NC(=O)c3cnc4ccccc4c3)cc1)CC2` [tariquidar], in series [3], the “maximum synergy score in combination with paclitaxel” value is “strongly synergistic”.
As to `COc1ccc(-n2nc(CCC(=O)N(C)O)cc2-c2ccc(Cl)cc2)cc1` [tepoxalin], in series [4], half-maximal inhibition (IC50) was put at 3.8 µM. Further, the ABCB1 inhibition entry on ABCB1 was “inhibit ABCB1 at high concentrations”. The “change of drug sensitivity after ABCB1 overexpression” value in [5] was “increased drug sensitivity”.
`COc1cc2c(cc1OC)-c1c/c(=N\c3c(C)cc(C)cc3C)n(C)c(=O)n1CC2` [trequinsin]: the “induction of PDE3A-SLFN12 interaction” value with PDE3A-SLFN12 was “does not induce PDE3A-SLFN12 interaction”.
Turning to `O[C@@H](COc1cccc2ncccc12)CN1CCN([C@@H]2c3ccccc3[C@@H]3[C@H](c4ccccc42)C3(F)F)CC1` [zosuquidar], the “Bliss synergy in combination with tepoxalin” value with LS1034 cells is listed as “strong antagonism”.
As for “bis(ethylmaltolato)oxovanadium(IV) [BEOV]”, the “sensitivity of cells after SLC26A2 knockout” value with OVISE cells is reported as “resistant”.
